# Laboratory results taken from ChEMBL document CHEMBL1139506, “Effect on K(ATP) channel activation properties and tissue selectivity of the nature of the substituent in the 7- and the 3-position of 4H-1,2,4-benzothiadiazine 1,1-dioxides” (J Med Chem, 2005).
# How the values were obtained:
# [1] = species on record: Rattus norvegicus; assay: ED50/IC50 ratio was determined; format: functional
# [2] = species on record: Rattus norvegicus; assay: Concentration required for relaxation of the 30 mM KCl-induced contraction of rat aortic rings (n=4); format: functional; conditions: Aorta, read-out: ED50 (the source's name)
# Outline: (§1)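 Endothelium-denuded transverse aortic rings (3-4 mm) from fed Wistar rats (180-200 g); isometric tension by force transducer. After 60 min equilibration, contracted with 30 mM KCl; at stable tension, drug added cumulatively until maximal relaxation or up to 0.3 mM. Relaxation expressed as % of KCl contraction; ED50 (50% inhibition of KCl plateau) from dose curves; mean ± SEM (n).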
# [3] = species on record: Rattus norvegicus; assay: Concentration required for 50% inhibition of insulin release in rat pancreatic B-cells; format: functional, cell-based
# [4] = species on record: Rattus norvegicus; assay: Effect on insulin secretion from rat pancreatic islets at 50 uM concentration (n=9); format: functional
# Outline: (§2)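 Islets isolated by collagenase from fed Wistar rats (180-220 g); groups of 10 preincubated 30 min, 37 °C, in bicarbonate salt medium with 2.8 mM glucose, 0.5% dialyzed albumin, O2/CO2 95:5. Then incubated 90 min, 37 °C, with 16.7 mM glucose plus drug. Insulin measured by radioimmunoassay against rat insulin standard; expressed as % of drug-free 16.7 mM glucose control; mean ± SEM (n).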
# [5] = species on record: Rattus norvegicus; assay: Effect on insulin secretion from rat pancreatic islets at 10 uM concentration (n=15); format: functional; outline: as §2
# [6] = species on record: Rattus norvegicus; assay: Effect on insulin secretion from rat pancreatic islets at 1 uM concentration (n=15); format: functional; outline: as §2
# [7] = species on record: Rattus norvegicus; assay: Concentration giving 50% relaxation of the 30 mM KCl-induced contraction of rat aortic rings (n=7); format: functional; conditions: Aorta, read-out: ED50 (the source's name); outline: as §1
# [8] = species on record: Rattus norvegicus; assay: Effect on insulin secretion from rat pancreatic islets at 50 uM concentration (n=16); format: functional; outline: as §2
# [9] = species on record: Rattus norvegicus; assay: Concentration giving 50% relaxation of the 30 mM KCl-induced contraction of rat aortic rings (n=6); format: functional; conditions: Aorta, read-out: ED50 (the source's name); outline: as §1
# [10] = species on record: Rattus norvegicus; assay: Effect on insulin secretion from rat pancreatic islets at 10 uM concentration (n=32); format: functional
# [11] = species on record: Rattus norvegicus; assay: Effect on insulin secretion from rat pancreatic islets at 50 uM concentration (n=35); format: functional
# [12] = species on record: Rattus norvegicus; assay: Effect on insulin secretion from rat pancreatic islets at 1 uM concentration (n=31); format: functional
# [13] = species on record: Rattus norvegicus; assay: Effect on insulin secretion from rat pancreatic islets at 10 uM concentration (n=14); format: functional; outline: as §2
# [14] = species on record: Rattus norvegicus; assay: Effect on insulin secretion from rat pancreatic islets at 50 uM concentration (n=12); format: functional; outline: as §2
# [15] = species on record: Rattus norvegicus; assay: Effect on insulin secretion from rat pancreatic islets at 1 uM concentration (n=16); format: functional; outline: as §2
# [16] = Ionization constant was determined; format: physicochemical
# Outline: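 Ionization constant found by UV spectroscopy in aqueous buffers spanning pH 5 to 12; pKa calculated with the Debye-Hückel equation at the absorbance maximum of the basic form.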
# [17] = species on record: Rattus norvegicus; assay: Concentration giving 50% relaxation of the 30 mM KCl-induced contraction of rat aortic rings (n=5); format: functional; conditions: Aorta, read-out: ED50 (the source's name); outline: as §1
# [18] = species on record: Rattus norvegicus; assay: Effect on insulin secretion from rat pancreatic islets at 10 uM concentration (n=24); format: functional; outline: as §2
# [19] = species on record: Rattus norvegicus; assay: Effect on insulin secretion from rat pancreatic islets at 1 uM concentration (n=20); format: functional; outline: as §2
# [20] = species on record: Rattus norvegicus; assay: Effect on insulin secretion from rat pancreatic islets at 50 uM concentration (n=18); format: functional; outline: as §2
# [21] = species on record: Rattus norvegicus; assay: Effect on insulin secretion from rat pancreatic islets at 50 uM concentration (n=21); format: functional; outline: as §2
# [22] = species on record: Rattus norvegicus; assay: Effect on insulin secretion from rat pancreatic islets at 10 uM concentration (n=13); format: functional; outline: as §2
# [23] = species on record: Rattus norvegicus; assay: Effect on insulin secretion from rat pancreatic islets at 50 uM concentration (n=13); format: functional; outline: as §2
# [24] = species on record: Rattus norvegicus; assay: Effect on insulin secretion from rat pancreatic islets at 1 uM concentration (n=14); format: functional; outline: as §2
# [25] = species on record: Rattus norvegicus; assay: Concentration giving 50% relaxation of the 30 mM KCl-induced contraction of rat aortic rings (n=10); format: functional; conditions: Aorta, read-out: ED50 (the source's name); outline: as §1
# [26] = species on record: Rattus norvegicus; assay: Effect on insulin secretion from rat pancreatic islets at 10 uM concentration (n=23); format: functional; outline: as §2
# [27] = species on record: Rattus norvegicus; assay: Effect on insulin secretion from rat pancreatic islets at 1 uM concentration (n=22); format: functional; outline: as §2
# [28] = species on record: Rattus norvegicus; assay: Concentration giving 50% relaxation of the 30 mM KCl-induced contraction of rat aortic rings (n=11); conditions: Aorta, read-out: ED50
# [29] = species on record: Rattus norvegicus; assay: Effect on insulin secretion from rat pancreatic islets at 10 uM concentration (n=16); format: functional; outline: as §2
# [30] = species on record: Rattus norvegicus; assay: Effect on insulin secretion from rat pancreatic islets at 10 uM concentration (n=22); format: functional; outline: as §2
# [31] = species on record: Rattus norvegicus; assay: Effect on insulin secretion from rat pancreatic islets at 50 uM concentration (n=14); format: functional; outline: as §2
# [32] = species on record: Rattus norvegicus; assay: Concentration giving 50% relaxation of the 30 mM KCl-induced contraction of rat aortic rings (n=3); format: functional; conditions: Aorta, read-out: ED50 (the source's name); outline: as §1
# [33] = species on record: Rattus norvegicus; assay: Effect on insulin secretion from rat pancreatic islets at 50 uM concentration (n=15); format: functional; outline: as §2
# [34] = species on record: Rattus norvegicus; assay: Concentration required for relaxation of the 30 mM KCl-induced contraction of rat aortic rings; Precipitate; format: functional; conditions: Aorta; outline: as §1
# [35] = species on record: Rattus norvegicus; assay: Concentration required for relaxation of the 30 mM KCl-induced contraction of rat aortic rings; format: functional; conditions: Aorta; outline: as §1
# [36] = species on record: Rattus norvegicus; assay: Concentration giving 50% relaxation of the 30 mM KCl-induced contraction of rat aortic rings (n=8); format: functional, Aorta; conditions: read-out: ED50 (the source's name); outline: as §1
# [37] = species on record: Rattus norvegicus; assay: Effect on insulin secretion from rat pancreatic islets at 50 uM concentration (n=23); format: functional; outline: as §2
# [38] = species on record: Rattus norvegicus; assay: Effect on insulin secretion from rat pancreatic islets at 1 uM concentration (n=19); format: functional; outline: as §2
compound,measurement,setting,value
CCC(C)NC1=NS(=O)(=O)c2cc(OC)ccc2N1 (configuration not stated),Ratio,[1],4.4
same,EC50,[2],17.5 µM
same,IC50,[3],4 µM
same,Residual insulin release,[4],8.5%
same,Residual insulin release,[5],23.4%
same,Residual insulin release,[6],92.4%
CCCNC1=NS(=O)(=O)c2cc([N+](=O)[O-])ccc2N1,EC50,[7],15.7 µM
same,Residual insulin release,[8],88.9%
CC(C)NC1=NS(=O)(=O)c2cc(Cl)ccc2N1,Ratio,[1],52
same,EC50,[9],36.3 µM
same,IC50,[3],0.7 µM
same,Residual insulin release,[10],4.9%
same,Residual insulin release,[11],5.7%
same,Residual insulin release,[12],36.2%
CCCNC1=NS(=O)(=O)c2cc(OC)ccc2N1,Ratio,[1],>34
same,EC50,[2],> 300 µM
same,IC50,[3],8.9 µM
same,Residual insulin release,[13],47.4%
same,Residual insulin release,[14],6.3%
same,Residual insulin release,[15],101.7%
CCCCCc1ccc2c(c1)S(=O)(=O)NC(NC1CCC1)=N2,EC50,[2],> 30 µM
same,Residual insulin release,[5],95.3%
COc1ccc2c(c1)S(=O)(=O)NC(NC(C)C)=N2,pKa,[16],10.1
same,Ratio,[1],74
same,EC50,[17],274 µM
same,IC50,[3],3.7 µM
same,Residual insulin release,[18],8.5%
same,Residual insulin release,[14],4.4%
same,Residual insulin release,[19],67.6%
CCC(C)NC1=NS(=O)(=O)c2cc([N+](=O)[O-])ccc2N1 (configuration not stated),EC50,[2],6.1 µM
same,Residual insulin release,[20],63.3%
CC(C)NC1=NS(=O)(=O)c2cc(C#N)ccc2N1,pKa,[16],8.56
same,EC50,[2],42.7 µM
same,Residual insulin release,[5],82.2%
same,Residual insulin release,[21],23.5%
CC(C)NC1=NS(=O)(=O)c2cc(C(F)(F)F)ccc2N1,pKa,[16],8.96
same,Ratio,[1],7.7
same,EC50,[9],13.1 µM
same,IC50,[3],1.7 µM
same,Residual insulin release,[22],7.4%
same,Residual insulin release,[23],7.1%
same,Residual insulin release,[24],71.5%
CCC(C)NC1=NS(=O)(=O)c2cc(C)ccc2N1 (configuration not stated),Ratio,[1],1.4
same,EC50,[25],15.5 µM
same,IC50,[3],11.2 µM
same,Residual insulin release,[26],50.7%
same,Residual insulin release,[27],93.6%
CC1=Nc2ccc(Cl)cc2S(=O)(=O)N1 [DIAZOXIDE],Ratio,[1],1
same,EC50,[28],22.4 µM
same,IC50,[3],22.6 µM
same,Residual insulin release,[29],73.9%
same,Residual insulin release,[8],26.7%
same,Residual insulin release,[6],87.5%
CC(C)NC1=NS(=O)(=O)c2cc(C(=O)O)ccc2N1,EC50,[2],> 300 µM
same,Residual insulin release,[26],96.6%
same,Residual insulin release,[8],98.6%
CCCNC1=NS(=O)(=O)c2cc(C(F)(F)F)ccc2N1,EC50,[2],2.9 µM
same,Residual insulin release,[30],77.9%
same,Residual insulin release,[31],52%
Cc1ccc2c(c1)S(=O)(=O)N=C(NC(C)C)N2,pKa,[16],10.2
same,Ratio,[1],100
same,EC50,[32],200 µM
same,IC50,[3],2 µM
same,Residual insulin release,[13],8.5%
same,Residual insulin release,[23],3.5%
same,Residual insulin release,[6],71.3%
CCCCCc1ccc2c(c1)S(=O)(=O)NC(NC(C)C)=N2,EC50,[2],20.1 µM
same,Residual insulin release,[29],106%
CC(C)NC1=NS(=O)(=O)c2cc(N)ccc2N1,pKa,[16],10.5
same,EC50,[2],> 300 µM
same,Residual insulin release,[33],85.8%
CCOc1ccc2c(c1)S(=O)(=O)NC(NC1CCC1)=N2,EC50,[2],> 300 µM
same,Residual insulin release,[29],84.9%
CC(C)C(C)NC1=NS(=O)(=O)c2cc([N+](=O)[O-])ccc2N1 (configuration not stated),EC50,[2],2.8 µM
same,Residual insulin release,[8],90.4%
CCC(C)NC1=NS(=O)(=O)c2cc(C(=O)O)ccc2N1 (configuration not stated),EC50,[2],> 300 µM
same,Residual insulin release,[26],93%
same,Residual insulin release,[8],91.2%
CCC(C)NC1=NS(=O)(=O)c2ccccc2N1 (configuration not stated),ED50,[34],Precipitate
same,Residual insulin release,[29],42.7%
same,Residual insulin release,[15],90.4%
CC(C)C(C)NC1=NS(=O)(=O)c2cnccc2N1 (configuration not stated),IC50,[35],154 µM
same,Ratio,[1],35
same,EC50,[36],154 µM
same,Residual insulin release,[26],13.7%
same,Residual insulin release,[37],8.6%
same,Residual insulin release,[38],70.5%
